# Published values gathered from unrelated publications.
# Compare with care: the assays were run in different laboratories.
# SLC10A2: Ileal sodium/bile acid cotransporter (SLC10A2, Homo sapiens, UniProt Q12908)
# ACVR2A: Activin receptor type-2A (ACVR2A, Homo sapiens, UniProt P27037)
# Methionyl-tRNA synthetase, putative: Methionyl-tRNA synthetase, putative (Trypanosoma brucei brucei, UniProt Q38C91)
# BRD9: Bromodomain-containing protein 9 (BRD9, Homo sapiens, UniProt Q9H8M2)
# SETD7: Histone-lysine N-methyltransferase SETD7 (SETD7, Homo sapiens, UniProt Q8WTS6)
# CDKL3: Cyclin-dependent kinase-like 3 (CDKL3, Homo sapiens, UniProt Q8IVW4)
Structure (SMILES),target,test,test system,setting,measurement,result
Nc1nc(NC2CC2)c2ncn([C@H]3C=C[C@@H](CO)C3)c2n1,SLC10A2,"transporter uptake, inhibitor, radiometric",,1 mM,inhibition,13.1%
Nc1ncnc2occ(-c3ccc(NC(=O)Nc4cc(C(F)(F)F)ccc4F)cc3)c12,"Serine/threonine-protein kinase 35 (STK35, Homo sapiens, UniProt Q8TDR2)","cell-free assay, inhibitor",,20 µM,remaining signal,1.6%
COC(=O)c1ccc(N2CCN(C)CC2)c(NC(=O)c2cccc(OC)c2)c1,"WD repeat-containing protein 5 (WDR5, Homo sapiens, UniProt P61964)","thermal stability, DSF",,100 µM,ΔTm,8.4 °C
Cn1c2c(c3ccc(Cl)c(Cl)c31)C(C#N)C1(CCNCC1)NC2=O (racemic),ACVR2A,"thermal stability, DSF",,10 µM,ΔTm,0 °C
O=C(Cc1cc(Cl)cc(Cl)c1)N1CCCC(c2nc3cc(F)ccc3[nH]2)C1 (centres unmarked),"Methionyl-tRNA synthetase, putative","thermal stability, DSF",,100 µM,ΔTm,8 °C
CN1CCC2(CC1)NC(=O)c1c(c3ccc(Cl)c(Cl)c3n1C)C2C#N (racemic),ACVR2A,"thermal stability, DSF",,10 µM,ΔTm,0.4 °C
Cc1cc2c(cc1N1C(=O)c3cccc4c(Cl)ccc(c34)C1=O)n(C)c(=O)n2C,"PHIP (Homo sapiens, UniProt Q8WWQ0)","thermal stability, DSF",,10 µM,ΔTm,-2.4 °C
C[C@@H]1C[C@H]2[C@@H]3CCC4=CC(=O)C=C[C@]4(C)[C@@]3(F)[C@@H](O)C[C@]2(C)[C@@]1(O)C(=O)CO,SLC10A2,"transporter uptake, inhibitor, radiometric",,1 mM,inhibition,< 10%
NS(=O)(=O)c1ccc(Nc2nc(-c3ccc(F)cc3)c3ccccc3n2)cc1,BRD9,"binding, competition with immobilised ligand",,1 µM,remaining binding,81%
CSc1ccc2c(c1)N(CCC1CCCCN1C)c1ccccc1S2 (centres unmarked),SLC10A2,"transporter uptake, inhibitor, radiometric",,1 mM,inhibition,97.1%
O=c1c(-c2cc(O)c(O)c(O)c2)coc2cc(O)c(O)c(O)c12,SETD7,cell-free assay,,10 µM,inhibition,34%
O=C(Cc1cc(Cl)cc(Cl)c1)N1CCCC(c2nc3cc(Cl)c(Cl)cc3[nH]2)C1 (centres unmarked),"Methionyl-tRNA synthetase, putative","thermal stability, DSF",,100 µM,ΔTm,7 °C
Cc1cnc(Nc2ccc(OCCN3CCCC3)cc2)nc1Nc1cccc(S(=O)(=O)NC(C)(C)C)c1,BRD9,"thermal stability, DSF",,10 µM,ΔTm,0.58 °C
O=C(O)C1=CC(=C(c2ccc(O)c(C(=O)O)c2)c2ccc(O)c(C(=O)O)c2)C=CC1=O,SETD7,cell-free assay,,10 µM,inhibition,100%
Oc1ccc(-c2nc(-c3ccncc3)c(-c3ccc(F)cc3)[nH]2)cc1,"PHIP, BD2 (Homo sapiens, UniProt Q8WWQ0)","thermal stability, DSF",,10 µM,ΔTm,0.27 °C
COc1cc(Cl)c(C(=O)N[C@@H](CN[C@H]2CC[C@@H](N)CC2)Cc2ccc(C#N)cc2)cc1-c1ccc(CN[C@H](C)c2ccc(C)cc2)o1,CDKL3,"enzyme activity, inhibitor",,1 µM,remaining activity,95%
CCOC(=O)[C@](CC)(CCCS(=O)(=O)CCOCCOCCNC(=O)OC(C)(C)C)NC(=O)c1ccc(C2CC2)c(Cc2ccc(F)cc2)n1,"Cannabinoid receptor 2 (CNR2, Homo sapiens, UniProt P34972)","cAMP, agonist",,,Emax,89%
CC(=O)N[C@H]1CSSC[C@@H](C(=O)N[C@@H](Cc2c[nH]c3ccccc23)C(N)=O)NC(=O)[C@H](Cc2ccccc2)NC(=O)[C@H](CCCNC(=N)N)NC1=O,"Melanocortin receptor 5 (MC5R, Homo sapiens, UniProt P33032)","cAMP, agonist",HEK293,3 min,Emax,0%
C[S+]([O-])c1ccc(-c2nc(-c3ccncc3)c(-c3ccc(F)cc3)[nH]2)cc1 (centres unmarked),BRD9,"thermal stability, DSF",,10 µM,ΔTm,-0.33 °C
Cc1ccc(C(=O)Nc2ccc(CN3CCN(C)CC3)c(C(F)(F)F)c2)cc1C#Cc1cnc2cccnn12,CDKL3,enzyme activity,,23.5 nM,remaining activity,26%
